Experimental data taken from ChEMBL document CHEMBL1148636, “Novel analogues of degarelix incorporating hydroxy-, methoxy-, and pegylated-urea moieties at positions 3, 5, 6 and the N-terminus. Part III” (J Med Chem, 2006).
Converted amounts (≈) assume the structure as drawn. Numbered stars: 1 amine (or outer) side, 2 acyl side, 3 side chain; on linkers, the order of the positions; unused ones are H or OH. Square brackets hold non-standard residues; d marks the D form. Side chains are listed from the residue outwards. Peptide text beside a SMILES is read from it. * marks the point of attachment. dPhe(4-NHCONH2) = NC(=O)Nc1ccc(C[C@@H](N)C(=O)O)cc1; Dihydroorotyl(S) = O=C1C[C@@H](C(=O)*)NC(=O)N1; dPhe(4-NH2) = Nc1ccc(C[C@@H](N)C(=O)O)cc1; dPhe(4-Cl) = N[C@H](Cc1ccc(Cl)cc1)C(=O)O; Phe(4-NH2) = Nc1ccc(C[C@H](N)C(=O)O)cc1; d2Nal = N[C@H](Cc1ccc2ccccc2c1)C(=O)O; Lys(iPr) = CC(C)NCCCC[C@H](N)C(=O)O; NHCH2CH2OCH2CH2OEt = CCOCCOCCN*; d3Pal = N[C@H](Cc1cccnc1)C(=O)O; Methoxycarbamoyl = CONC(=O)*; PEG3 = NCCOCCOCCOCCC(=O)O; CO = O=C([*:1])[*:2]; Butyryl = CCCC(=O)*

What follows are compounds tested on Mast cell (Rattus norvegicus) (assay: Histamine release in mast cells by ELISA).

SMILES | EC50 [µg/mL]
CC(=O)N[C@H](Cc1ccc2ccccc2c1)C(=O)N[C@H](Cc1ccc(Cl)cc1)C(=O)N[C@H](Cc1cccnc1)C(=O)N[C@@H](CO)C(=O)N[C@@H](Cc1ccc(NC(=O)NO)cc1)C(=O)N[C@H](Cc1ccc(NC(N)=O)cc1)C(=O)N[C@@H](CC(C)C)C(=O)N[C@@H](CCCCNC(C)C)C(=O)N1CCC[C@H]1C(=O)N[C@H](C)C(N)=O | 118 (≈ 75.9 µM)

These compounds were tested against T1, Gonadotropin-releasing hormone receptor (Homo sapiens, UniProt P30968) (assay: Antagonist activity at human GnRH receptor expressed in HEK293 cells as inhibition of GnRH-induced LH secretion by reporter gene assay).
T1 sequence (P30968 whole entry): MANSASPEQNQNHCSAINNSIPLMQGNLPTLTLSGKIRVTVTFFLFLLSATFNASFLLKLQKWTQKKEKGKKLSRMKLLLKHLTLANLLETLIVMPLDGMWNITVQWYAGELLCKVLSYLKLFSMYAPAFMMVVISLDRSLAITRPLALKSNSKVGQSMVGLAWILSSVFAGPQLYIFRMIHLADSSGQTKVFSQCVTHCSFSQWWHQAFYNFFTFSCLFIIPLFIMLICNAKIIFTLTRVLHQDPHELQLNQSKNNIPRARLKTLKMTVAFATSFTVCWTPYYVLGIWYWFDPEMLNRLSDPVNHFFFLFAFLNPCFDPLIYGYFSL
Assay type: functional, cell-based
In short: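 HEK293 cells stably expressing cloned human GnRH receptor plus luciferase reporter under LH alpha subunit promoter; plated 5 × 10^4 cells/well, overnight 37 °C. Compounds in 1% DMSO, 11 half-log concentrations in duplicate, 10 min preincubation, then GnRH 1 nM final, ≥5 h at 37 °C; luminescence read. Percent of control fitted to IC50; geometric mean of ≥2 independent experiments.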

SMILES | IC50 [nM]
CONC(=O)NCCOCCOCCOCCOCCOCCOCCC(=O)Nc1ccc(C[C@@H](NC(=O)[C@H](Cc2ccc(NC(=O)NOC)cc2)NC(=O)[C@H](CO)NC(=O)[C@@H](Cc2cccnc2)NC(=O)[C@@H](Cc2ccc(Cl)cc2)NC(=O)[C@@H](Cc2ccc3ccccc3c2)NC(C)=O)C(=O)N[C@@H](CC(C)C)C(=O)N[C@@H](CCCCNC(C)C)C(=O)N2CCC[C@H]2C(=O)N[C@H](C)C(N)=O)cc1 | 1.67
CCCC(=O)N[C@H](Cc1ccc2ccccc2c1)C(=O)N[C@H](Cc1ccc(Cl)cc1)C(=O)N[C@H](Cc1cccnc1)C(=O)N[C@@H](CO)C(=O)N[C@@H](Cc1ccc(NC(=O)NOC)cc1)C(=O)N[C@H](Cc1ccc(NC(=O)NOC)cc1)C(=O)N[C@@H](CC(C)C)C(=O)N[C@@H](CCCCNC(C)C)C(=O)N1CCC[C@H]1C(=O)N[C@H](C)C(N)=O (Butyryl-[d2Nal][dPhe(4-Cl)][d3Pal]S[Phe(4-NH2)](Methoxycarbamoyl)[dPhe(4-NH2)](Methoxycarbamoyl)L[Lys(iPr)]P[dA]-NH2) | 1.37
CONC(=O)NCCOCCOCCOCCC(=O)Nc1ccc(C[C@H](NC(=O)[C@H](CO)NC(=O)[C@@H](Cc2cccnc2)NC(=O)[C@@H](Cc2ccc(Cl)cc2)NC(=O)[C@@H](Cc2ccc3ccccc3c2)NC(C)=O)C(=O)N[C@H](Cc2ccc(NC(N)=O)cc2)C(=O)N[C@@H](CC(C)C)C(=O)N[C@@H](CCCCNC(C)C)C(=O)N2CCC[C@H]2C(=O)N[C@H](C)C(N)=O)cc1 (Ac-[d2Nal][dPhe(4-Cl)][d3Pal]S[Phe(4-NH2)]([PEG3-Methoxycarbamoyl])[dPhe(4-NHCONH2)]L[Lys(iPr)]P[dA]-NH2) | 1.06
CONC(=O)NCC[C@@H](NC(=O)[C@@H](Cc1ccc(Cl)cc1)NC(=O)[C@@H](Cc1ccc2ccccc2c1)NC(C)=O)C(=O)N[C@@H](CO)C(=O)N[C@@H](Cc1ccc(NC(=O)NOC)cc1)C(=O)N[C@H](Cc1ccc(NC(=O)NOC)cc1)C(=O)N[C@@H](CC(C)C)C(=O)N[C@@H](CCCCNC(C)C)C(=O)N1CCC[C@H]1C(=O)N[C@H](C)C(N)=O | 1.49
CCCCCCCC(=O)N[C@H](Cc1ccc2ccccc2c1)C(=O)N[C@H](Cc1ccc(Cl)cc1)C(=O)N[C@H](Cc1cccnc1)C(=O)N[C@@H](CO)C(=O)N[C@@H](Cc1ccc(NC(=O)NOC)cc1)C(=O)N[C@H](Cc1ccc(NC(N)=O)cc1)C(=O)N[C@@H](CC(C)C)C(=O)N[C@@H](CCCCNC(C)C)C(=O)N1CCC[C@H]1C(=O)N[C@H](C)C(N)=O | 4.17
CCOCCOCCNC(=O)Nc1ccc(C[C@H](NC(=O)[C@H](CO)NC(=O)[C@@H](Cc2cccnc2)NC(=O)[C@@H](Cc2ccc(Cl)cc2)NC(=O)[C@@H](Cc2ccc3ccccc3c2)NC(=O)NCCOCCOCC)C(=O)N[C@H](Cc2ccc(NC(=O)NCCOCCOCC)cc2)C(=O)N[C@@H](CC(C)C)C(=O)N[C@@H](CCCCNC(C)C)C(=O)N2CCC[C@H]2C(=O)N[C@H](C)C(N)=O)cc1 | 2.55
CC(=O)N[C@H](Cc1ccc2ccccc2c1)C(=O)N[C@H](Cc1ccc(Cl)cc1)C(=O)N[C@H](CCNC(=O)NO)C(=O)N[C@@H](CO)C(=O)N[C@@H](Cc1ccc(NC(=O)[C@@H]2CC(=O)NC(=O)N2)cc1)C(=O)N[C@H](Cc1ccc(NC(N)=O)cc1)C(=O)N[C@@H](CC(C)C)C(=O)N[C@@H](CCCCNC(C)C)C(=O)N1CCC[C@H]1C(=O)N[C@H](C)C(N)=O | 2.68
CONC(=O)NCC[C@@H](NC(=O)[C@@H](Cc1ccc(Cl)cc1)NC(=O)[C@@H](Cc1ccc2ccccc2c1)NC(C)=O)C(=O)N[C@@H](CO)C(=O)N[C@@H](Cc1ccc(NC(=O)[C@@H]2CC(=O)NC(=O)N2)cc1)C(=O)N[C@H](Cc1ccc(NC(N)=O)cc1)C(=O)N[C@@H](CC(C)C)C(=O)N[C@@H](CCCCNC(C)C)C(=O)N1CCC[C@H]1C(=O)N[C@H](C)C(N)=O | 1.69
CCOCCOCCNC(=O)Nc1ccc(C[C@@H](NC(=O)[C@H](Cc2ccc(NC(=O)[C@@H]3CC(=O)NC(=O)N3)cc2)NC(=O)[C@H](CO)NC(=O)[C@@H](Cc2cccnc2)NC(=O)[C@@H](Cc2ccc(Cl)cc2)NC(=O)[C@@H](Cc2ccc3ccccc3c2)NC(=O)NCCOCCOCC)C(=O)N[C@@H](CC(C)C)C(=O)N[C@@H](CCCCNC(C)C)C(=O)N2CCC[C@H]2C(=O)N[C@H](C)C(N)=O)cc1 | 4.55
CONC(=O)NC[C@@H](NC(=O)[C@@H](Cc1ccc(Cl)cc1)NC(=O)[C@@H](Cc1ccc2ccccc2c1)NC(C)=O)C(=O)N[C@@H](CO)C(=O)N[C@@H](Cc1ccc(NC(=O)[C@@H]2CC(=O)NC(=O)N2)cc1)C(=O)N[C@H](Cc1ccc(NC(N)=O)cc1)C(=O)N[C@@H](CC(C)C)C(=O)N[C@@H](CCCCNC(C)C)C(=O)N1CCC[C@H]1C(=O)N[C@H](C)C(N)=O | 3.16
CCOCCOCCNC(=O)Nc1ccc(C[C@H](NC(=O)[C@H](CO)NC(=O)[C@@H](Cc2cccnc2)NC(=O)[C@@H](Cc2ccc(Cl)cc2)NC(=O)[C@@H](Cc2ccc3ccccc3c2)NC(C)=O)C(=O)N[C@H](Cc2ccc(NC(=O)NCCOCCOCC)cc2)C(=O)N[C@@H](CC(C)C)C(=O)N[C@@H](CCCCNC(C)C)C(=O)N2CCC[C@H]2C(=O)N[C@H](C)C(N)=O)cc1 | 2.04
CC(=O)N[C@H](Cc1ccc2ccccc2c1)C(=O)N[C@H](Cc1ccc(Cl)cc1)C(=O)N[C@H](Cc1cccnc1)C(=O)N[C@@H](CO)C(=O)N[C@@H](Cc1ccc(NC(=O)NO)cc1)C(=O)N[C@H](Cc1ccc(NC(N)=O)cc1)C(=O)N[C@@H](CC(C)C)C(=O)N[C@@H](CCCCNC(C)C)C(=O)N1CCC[C@H]1C(=O)N[C@H](C)C(N)=O | 0.86
CC(=O)N[C@H](Cc1ccc2ccccc2c1)C(=O)N[C@H](Cc1ccc(Cl)cc1)C(=O)N[C@H](Cc1cccnc1)C(=O)N[C@@H](CO)C(=O)N[C@@H](Cc1ccc(NC(=O)[C@@H]2CC(=O)NC(=O)N2)cc1)C(=O)N[C@H](Cc1ccc(NC(=O)NO)cc1)C(=O)N[C@@H](CC(C)C)C(=O)N[C@@H](CCCCNC(C)C)C(=O)N1CCC[C@H]1C(=O)N[C@H](C)C(N)=O | 0.8
CCCCCCCC(=O)N[C@H](Cc1ccc2ccccc2c1)C(=O)N[C@H](Cc1ccc(Cl)cc1)C(=O)N[C@H](Cc1cccnc1)C(=O)N[C@@H](CO)C(=O)N[C@@H](Cc1ccc(NC(=O)[C@@H]2CC(=O)NC(=O)N2)cc1)C(=O)N[C@H](Cc1ccc(NC(=O)NOC)cc1)C(=O)N[C@@H](CC(C)C)C(=O)N[C@@H](CCCCNC(C)C)C(=O)N1CCC[C@H]1C(=O)N[C@H](C)C(N)=O | 9.47
CCCC(=O)N[C@H](Cc1ccc2ccccc2c1)C(=O)N[C@H](Cc1ccc(Cl)cc1)C(=O)N[C@H](Cc1cccnc1)C(=O)N[C@@H](CO)C(=O)N[C@@H](Cc1ccc(NC(=O)NOC)cc1)C(=O)N[C@H](Cc1ccc(NC(N)=O)cc1)C(=O)N[C@@H](CC(C)C)C(=O)N[C@@H](CCCCNC(C)C)C(=O)N1CCC[C@H]1C(=O)N[C@H](C)C(N)=O | 1.46
CONC(=O)Nc1ccc(C[C@H](NC(=O)[C@H](CO)NC(=O)[C@@H](Cc2cccnc2)NC(=O)[C@@H](Cc2ccc(Cl)cc2)NC(=O)[C@@H](Cc2ccc3ccccc3c2)NC(C)=O)C(=O)N[C@H](Cc2ccc(NC(=O)NOC)cc2)C(=O)N[C@@H](CC(C)C)C(=O)N[C@@H](CCCNC(=O)CNC(C)C)C(=O)N2CCC[C@H]2C(=O)N[C@H](C)C(N)=O)cc1 | 1.53
CCOCCOCCNC(=O)Nc1ccc(C[C@@H](NC(=O)[C@H](Cc2ccc(NC(=O)[C@@H]3CC(=O)NC(=O)N3)cc2)NC(=O)[C@H](CO)NC(=O)[C@@H](Cc2cccnc2)NC(=O)[C@@H](Cc2ccc(Cl)cc2)NC(=O)[C@@H](Cc2ccc3ccccc3c2)NC(C)=O)C(=O)N[C@@H](CC(C)C)C(=O)N[C@@H](CCCCNC(C)C)C(=O)N2CCC[C@H]2C(=O)N[C@H](C)C(N)=O)cc1 (Ac-[d2Nal][dPhe(4-Cl)][d3Pal]S[Phe(4-NH2)](Dihydroorotyl(S))[dPhe(4-NH2)]([CO-NHCH2CH2OCH2CH2OEt])L[Lys(iPr)]P[dA]-NH2) | 0.88
CC(=O)N[C@H](Cc1ccc2ccccc2c1)C(=O)N[C@H](Cc1ccc(Cl)cc1)C(=O)N[C@H](CNC(=O)NO)C(=O)N[C@@H](CO)C(=O)N[C@@H](Cc1ccc(NC(=O)[C@@H]2CC(=O)NC(=O)N2)cc1)C(=O)N[C@H](Cc1ccc(NC(N)=O)cc1)C(=O)N[C@@H](CC(C)C)C(=O)N[C@@H](CCCCNC(C)C)C(=O)N1CCC[C@H]1C(=O)N[C@H](C)C(N)=O | 3.46
CONC(=O)Nc1ccc(C[C@H](NC(=O)[C@H](CO)NC(=O)[C@@H](CCC(N)=O)NC(=O)[C@@H](Cc2ccc(Cl)cc2)NC(=O)[C@@H](Cc2ccc3ccccc3c2)NC(C)=O)C(=O)N[C@H](Cc2ccc(NC(=O)NOC)cc2)C(=O)N[C@@H](CC(C)C)C(=O)N[C@@H](CCCCNC(C)C)C(=O)N2CCC[C@H]2C(=O)N[C@H](C)C(N)=O)cc1 | 2.98
CCCCCCCC(=O)N[C@H](Cc1ccc2ccccc2c1)C(=O)N[C@H](Cc1ccc(Cl)cc1)C(=O)N[C@H](Cc1cccnc1)C(=O)N[C@@H](CO)C(=O)N[C@@H](Cc1ccc(NC(=O)NOC)cc1)C(=O)N[C@H](Cc1ccc(NC(=O)NOC)cc1)C(=O)N[C@@H](CC(C)C)C(=O)N[C@@H](CCCCNC(C)C)C(=O)N1CCC[C@H]1C(=O)N[C@H](C)C(N)=O | 4.99
CCCC(=O)N[C@H](Cc1ccc2ccccc2c1)C(=O)N[C@H](Cc1ccc(Cl)cc1)C(=O)N[C@H](Cc1cccnc1)C(=O)N[C@@H](CO)C(=O)N[C@@H](Cc1ccc(NC(=O)[C@@H]2CC(=O)NC(=O)N2)cc1)C(=O)N[C@H](Cc1ccc(NC(=O)NOC)cc1)C(=O)N[C@@H](CC(C)C)C(=O)N[C@@H](CCCCNC(C)C)C(=O)N1CCC[C@H]1C(=O)N[C@H](C)C(N)=O | 2.13
